Among the data in ChEMBL document CHEMBL4304816, “A Novel Biphenyl-based Chemotype of Retinoid X Receptor Ligands Enables Subtype and Heterodimer Preferences” (ACS Med Chem Lett, 2019) are fold change (FC), EC50 and Activity values, retold here.

Holding throughout (format): cell-based
Assay [1] addresses T1, Retinoic acid receptor RXR-gamma (Homo sapiens) (UniProt P48443).
T1 sequence (whole entry): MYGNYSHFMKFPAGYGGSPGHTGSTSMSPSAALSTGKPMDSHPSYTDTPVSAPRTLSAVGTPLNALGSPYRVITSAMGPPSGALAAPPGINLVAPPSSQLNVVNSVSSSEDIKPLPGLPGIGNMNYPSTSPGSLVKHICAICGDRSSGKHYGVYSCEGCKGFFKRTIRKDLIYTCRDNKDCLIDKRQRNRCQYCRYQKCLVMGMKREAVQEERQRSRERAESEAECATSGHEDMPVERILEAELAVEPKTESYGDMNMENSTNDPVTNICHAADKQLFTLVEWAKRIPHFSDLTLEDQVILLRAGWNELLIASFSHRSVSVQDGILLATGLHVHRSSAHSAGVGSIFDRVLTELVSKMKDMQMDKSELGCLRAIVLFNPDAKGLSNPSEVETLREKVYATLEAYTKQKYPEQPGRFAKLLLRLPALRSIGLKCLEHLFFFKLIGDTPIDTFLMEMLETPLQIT
In words: Agonist activity at Gal4-LBD fused RXRgamma (unknown origin) expressed in HEK293T cells assessed as fold activation at 10 uM after 14 to 16 hrs by dual-Glo luciferase assay relative to untreated control. Summed up: (§1)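 Gal4-hybrid RXRα/β/γ reporter gene assays in HEK293T cells. Fold activation is the maximal fold activation versus 0.1% DMSO.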

Assay [2] addresses T2, Retinoic acid receptor RXR-beta (Homo sapiens, UniProt P28702).
T2 sequence (P28702 whole entry): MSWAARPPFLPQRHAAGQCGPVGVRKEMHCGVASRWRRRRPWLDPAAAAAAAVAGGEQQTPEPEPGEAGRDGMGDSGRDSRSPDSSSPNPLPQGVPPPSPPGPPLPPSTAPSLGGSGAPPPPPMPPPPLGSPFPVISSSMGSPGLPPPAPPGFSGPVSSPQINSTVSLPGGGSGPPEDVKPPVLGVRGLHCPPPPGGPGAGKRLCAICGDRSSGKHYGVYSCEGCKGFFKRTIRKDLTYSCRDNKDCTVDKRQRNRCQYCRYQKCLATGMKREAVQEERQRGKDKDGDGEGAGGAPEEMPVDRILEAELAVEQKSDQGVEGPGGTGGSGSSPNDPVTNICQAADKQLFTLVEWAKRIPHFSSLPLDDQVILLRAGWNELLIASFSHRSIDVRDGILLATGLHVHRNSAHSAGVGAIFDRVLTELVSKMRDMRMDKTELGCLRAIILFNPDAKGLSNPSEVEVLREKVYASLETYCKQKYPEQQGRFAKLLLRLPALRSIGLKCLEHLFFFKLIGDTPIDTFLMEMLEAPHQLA
In words: Agonist activity at Gal4-LBD fused RXRbeta (unknown origin) expressed in HEK293T cells after 14 to 16 hrs by dual-Glo luciferase assay. Summed up: as §1

For assay [3], the target named is T1, Retinoic acid receptor RXR-gamma (Homo sapiens). The assay can be described thus: Agonist activity at Gal4-LBD fused RXRgamma (unknown origin) expressed in HEK293T cells at 10 uM after 14 to 16 hrs by dual-Glo luciferase assay.
Assay [4] has as its target T3, Retinoic acid receptor RXR-alpha (Homo sapiens) (UniProt P19793).
T3 sequence (whole entry): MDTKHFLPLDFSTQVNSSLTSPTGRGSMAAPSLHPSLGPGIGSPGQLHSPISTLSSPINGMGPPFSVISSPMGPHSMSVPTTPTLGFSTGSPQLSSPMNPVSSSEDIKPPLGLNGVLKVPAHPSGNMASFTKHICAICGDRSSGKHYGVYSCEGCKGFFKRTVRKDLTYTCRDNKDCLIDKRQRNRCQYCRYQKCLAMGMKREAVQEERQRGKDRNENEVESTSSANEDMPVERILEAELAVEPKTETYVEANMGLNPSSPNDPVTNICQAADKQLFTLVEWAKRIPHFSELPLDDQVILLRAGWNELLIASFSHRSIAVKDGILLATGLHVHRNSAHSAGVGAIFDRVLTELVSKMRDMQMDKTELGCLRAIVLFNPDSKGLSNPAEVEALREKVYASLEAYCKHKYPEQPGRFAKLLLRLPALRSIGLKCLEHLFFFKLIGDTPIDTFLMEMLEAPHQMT
The assay can be described thus: Agonist activity at Gal4-LBD fused RXRalpha (unknown origin) expressed in HEK293T cells assessed as fold activation after 14 to 16 hrs by dual-Glo luciferase assay relative to untreated control. In a few lines: as §1

The target in assay [5] is T4, Retinoic acid receptor RXR-beta (Homo sapiens) (UniProt P28702).
T4 sequence (whole entry): T2 sequence (P28702 whole entry)
The assay can be described thus: Agonist activity at Gal4-LBD fused RXRbeta (unknown origin) expressed in HEK293T cells assessed as fold activation after 14 to 16 hrs by dual-Glo luciferase assay relative to untreated control. In a few lines:
as §1

Assay [6] addresses T4, Retinoic acid receptor RXR-beta (Homo sapiens). In words: Agonist activity at Gal4-LBD fused RXRbeta (unknown origin) expressed in HEK293T cells assessed as fold activation at 10 uM after 14 to 16 hrs by dual-Glo luciferase assay relative to untreated control. In a few lines:
as §1

Assay [7] deals with T5, Retinoic acid receptor RXR-alpha (Homo sapiens, UniProt P19793).
T5 sequence (P19793 whole entry): T3 sequence (whole entry)
The assay can be described thus: Agonist activity at Gal4-LBD fused RXRalpha (unknown origin) expressed in HEK293T cells after 14 to 16 hrs by dual-Glo luciferase assay. Summed up: as §1

The target of assay [8] is T3, Retinoic acid receptor RXR-alpha (Homo sapiens). In words: Agonist activity at Gal4-LBD fused RXRalpha (unknown origin) expressed in HEK293T cells assessed as fold activation at 10 uM after 14 to 16 hrs by dual-Glo luciferase assay relative to untreated control. In a few lines: as §1
Assay [9] has as its target T4, Retinoic acid receptor RXR-beta (Homo sapiens). In words: Agonist activity at Gal4-LBD fused RXRbeta (unknown origin) expressed in HEK293T cells at 30 uM after 14 to 16 hrs by dual-Glo luciferase assay.
Assay [10] concerns the target T3, Retinoic acid receptor RXR-alpha (Homo sapiens). The assay can be described thus: Agonist activity at Gal4-LBD fused RXRalpha (unknown origin) expressed in HEK293T cells at 30 uM after 14 to 16 hrs by dual-Glo luciferase assay.
Assay [11] addresses T1, Retinoic acid receptor RXR-gamma (Homo sapiens). In words: Agonist activity at Gal4-LBD fused RXRgamma (unknown origin) expressed in HEK293T cells at 30 uM after 14 to 16 hrs by dual-Glo luciferase assay.
Assay [12] has the same target. The assay can be described thus: Agonist activity at Gal4-LBD fused RXRgamma (unknown origin) expressed in HEK293T cells at 20 uM after 14 to 16 hrs by dual-Glo luciferase assay.
The target of assay [13] is T3, Retinoic acid receptor RXR-alpha (Homo sapiens). The assay can be described thus: Agonist activity at Gal4-LBD fused RXRalpha (unknown origin) expressed in HEK293T cells at 10 uM after 14 to 16 hrs by dual-Glo luciferase assay.
The target of assay [14] is T4, Retinoic acid receptor RXR-beta (Homo sapiens). In words: Agonist activity at Gal4-LBD fused RXRbeta (unknown origin) expressed in HEK293T cells at 10 uM after 14 to 16 hrs by dual-Glo luciferase assay.
The target of assay [15] is T6, Retinoic acid receptor RXR-gamma (Homo sapiens, UniProt P48443).
T6 sequence (P48443 whole entry): T1 sequence (whole entry)
In words: Agonist activity at Gal4-LBD fused RXRgamma (unknown origin) expressed in HEK293T cells after 14 to 16 hrs by dual-Glo luciferase assay. Summed up: as §1

Assay [16] addresses T1, Retinoic acid receptor RXR-gamma (Homo sapiens). In words: Agonist activity at Gal4-LBD fused RXRgamma (unknown origin) expressed in HEK293T cells assessed as fold activation after 14 to 16 hrs by dual-Glo luciferase assay relative to untreated control. In a few lines: as §1

Structures are written as SMILES. pEC50: −log10 of the molar value. Activity calls are given as the source filed them. The rule behind the calls is not given here.

What is called pEC50 is the negative decadic logarithm of the EC50, by convention in mol/L. The low end stands for a high EC50, the high end for a low EC50. Regarding `CC(C)(C)c1cc(-c2cccc(C(=O)O)c2)cc(C(C)(C)C)c1`, the fold change (FC) in assay [1] came to 4; in assay [4] it was 31; in assay [5], 84; in [6] it was 82; in assay [8] it was 32. Further, the pEC50 was 5.51 in assay [2] and 5.43 in assay [7]. In assay [3], the outcome was inactive.
With `O=C(O)c1ccc(-c2ccccc2)cc1`, the outcome in assay [9], in assay [10] and in assay [11] was inactive.
With `Cc1cc(-c2cc(C(C)(C)C)cc(C(C)(C)C)c2)ccc1CC(=O)O`, the pEC50 in assay [2] was 5.15; in assay [7], 5.46. In [3], the outcome was inactive. Further, the figures for the fold change (FC) in assay [4] and in [5] were 3.5 and 28, respectively.
For `CC(C)(C)c1cccc(-c2ccc(C(=O)O)cc2)c1`, the pEC50 in assay [2] was 4.89; in assay [7] it was 4.74. The fold change (FC) in assay [4] amounted to 19; in [5] it was 35. The result in [12] was inactive.
Take `Cc1cc(C(=O)O)ccc1-c1cc(C(C)(C)C)cc(C(C)(C)C)c1`: the outcome in assay [3], in assay [13] and in assay [14] was inactive.
As to `CCc1cc(CC)cc(-c2ccc(C(=O)O)cc2)c1`, the pEC50 in [2] is 5.17; in [7] it was 5.47. For the same compound, the values for the fold change (FC) in [4] and in assay [5] were 11 and 33, respectively. Besides, in [12], the outcome was inactive.
In the case of `Cc1cccc(-c2ccc(C(=O)O)cc2)c1`, the outcome in assay [9], in assay [10] and in assay [11] was inactive.
In the case of `CCOc1cccc(-c2ccc(C(=O)O)cc2)c1`, the pEC50 in assay [2] was 4.52; in assay [7], 4.65. For the same compound, the fold change (FC) in assay [4] and in [5] was 11 in each case. Moreover, the result in assay [11] was inactive.
Regarding `CC(C)(C)c1cc(-c2ccc(CCC(=O)O)cc2)cc(C(C)(C)C)c1`, the figures for the pEC50 in assay [2], in assay [15] and in [7] were 5.68, 5.30 and 5.82, respectively. Moreover, the fold change (FC) came to 21 in [4], 94 in assay [5] and 17 in [16].
As to `CC(C)(C)c1cc(-c2ccc(C(=O)O)nc2)cc(C(C)(C)C)c1`, the result in assay [3], in assay [13] and in assay [14] was inactive.
As to `CC(C)c1cccc(-c2ccc(C(=O)O)cc2)c1`, the values for the negative-log EC50 (pEC50) in assay [2], in assay [15] and in [7] were 4.79, 4.94 and 4.84, respectively. For the same compound, the results for the fold change (FC) in assay [4], in [5] and in [16] were 28, 65 and 2.7, respectively.
Consider `CC(C)Oc1cccc(-c2ccc(C(=O)O)cc2)c1`, for which the negative logarithm of the EC50 (pEC50) is 4.87 in assay [2] and 4.97 in assay [7]. Moreover, the fold change (FC) was found to be 18 in [4] and 19 in [5]. Besides, the outcome in [12] was inactive.
In the case of `O=C(O)c1ccc(-c2cc(C(F)(F)F)cc(C(F)(F)F)c2)cc1`, the fold change (FC) was 10 in [1]; 50 in [4]; 122 in assay [5]; 25 in assay [16]; 120 in [6]; 48 in assay [8]. In addition, the results for the negative-log EC50 (pEC50) in assay [2], in [15] and in assay [7] were 5.43, 4.90 and 5.51, respectively.
Consider `COc1cccc(-c2ccc(C(=O)O)cc2)c1`, for which the result in assay [9], in assay [10] and in [11] was inactive.
For the compound `COc1cc(OC)cc(-c2ccc(C(=O)O)cc2)c1`, in [4], the fold change (FC) amounted to 4.8. Further, the result in assay [9] and in assay [11] was inactive. In assay [7], this compound gave a negative logarithm of the EC50 (pEC50) of 4.60.
